According to ChEMBL document CHEMBL4613263, “Optimization of Tetrahydroindazoles as Inhibitors of Human Dihydroorotate Dehydrogenase and Evaluation of Their Activity and In Vitro Metabolic Stability” (J Med Chem, 2020):
Converted amounts (≈) assume the structure as drawn. Values belong to the compound of their own block, whether it stands above or below them. The source made the active and inactive calls. The calls are words filed in the database; no cut-off is given here.

Key:
[1] = Antiproliferative activity against human ARN8 cells assessed as reduction in cell viability incubated for 72 hrs by SRB assay; type: functional, cell-based
[2] = Cytotoxicity against human HNDF cells assessed as reduction in cell viability incubated for 72 hrs by SRB assay; type: cell-based
In short: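 Human normal dermal fibroblasts seeded at 15×10^2 per well and left 24 h, then exposed to compound for 72 h with 0.1% DMSO final. Cells fixed with TCA at 4 °C for 1 h, stained with SRB, solubilized in 10 mM Tris and read at 490 nm. Values normalized to DMSO control. Tabulated means come only from experiments where IC50 fell below 10 000 nM.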

[3] = Metabolic stability in human liver microsomes assessed as half life at 1 uM incubated for 60 mins by LC-MS/MS analysis; type: ADME, Microsome; conditions: for half-life at 1 µM: liver microsomes
In short: (§1)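 Compound at 1 µM with 1.0 mg/mL human or mouse liver microsomes in 50 mM potassium phosphate pH 7.4, preincubated 5 min at 37 °C. Started with 1 mM NADPH (or blank buffer). Quenched with cold acetonitrile containing glipizide at 0, 5, 15, 30, 60 min. Parent loss tracked by LC-MS/MS in MRM mode; t½ = 0.693/k from slope of peak-area ratio versus time.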

[4] = Metabolic stability in CD-1 mouse liver microsomes assessed as half life at 1 uM incubated for 60 mins by LC-MS/MS analysis; type: ADME, Microsome; conditions: for half-life at 1 µM: CD-1, mouse, liver microsomes; in short: as §1
[5] = Kinetic aqueous solubility of compound in Prima HT solution at pH 7.4 incubated for 4 hrs by UV-spectrophotometry; type: physicochemical; conditions: read-out: Kinetic_solubility
In short: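 20 mM DMSO stocks diluted 100× into Prima HT buffer at pH 7.4 and shaken 4 h at rt. Samples filtered through 0.22 µm, mixed 1:1 with isopropanol and scanned by UV from 190–400 nm against stock reference standards.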

[6] = molecular target: T1, Dihydroorotate dehydrogenase (quinone), mitochondrial (Homo sapiens, UniProt Q02127); assay: Inhibition of DHODH in human ARN8 cells assessed as activation of p53-dependent transcription at 0.05 to 10 uM incubated for 16 hrs by CPRG assay; type: cell-based
T1 sequence (Q02127 whole entry): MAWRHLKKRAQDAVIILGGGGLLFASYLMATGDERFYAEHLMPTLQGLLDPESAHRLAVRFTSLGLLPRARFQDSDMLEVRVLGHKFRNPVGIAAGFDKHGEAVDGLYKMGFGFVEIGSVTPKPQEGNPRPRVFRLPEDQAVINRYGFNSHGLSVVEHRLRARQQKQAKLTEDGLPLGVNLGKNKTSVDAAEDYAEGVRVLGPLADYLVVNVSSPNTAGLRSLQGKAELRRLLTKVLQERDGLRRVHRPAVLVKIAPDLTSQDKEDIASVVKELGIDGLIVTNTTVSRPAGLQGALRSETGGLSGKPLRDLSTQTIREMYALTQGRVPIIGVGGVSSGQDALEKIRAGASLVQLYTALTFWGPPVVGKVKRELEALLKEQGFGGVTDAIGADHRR
In short: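 ARN8 cells carrying the RGCΔFos-LacZ p53 reporter seeded at 2×10^4 per well and left 24 h, then treated 16 h (0.1% DMSO final, ±100 µM uridine). Cells washed, lysed and frozen at −20 °C for at least 2 h. β-galactosidase measured with CPRG substrate at pH 7.5, read at 590 nm after 24 h. Result is fold change vs DMSO; mean ± SD of three technical replicates.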

[7] = Drug metabolism in CD-1 mouse liver microsomes assessed as hydroxylation-mediated M1 metabolite with m/z as 397.1 formation by measuring retention time at 10 uM incubated for 60 mins by LC-MS/MS analysis; type: ADME, Microsome; conditions: 1 h
In short: (§2)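 10 µM compound in 100 mM phosphate pH 7.4 with pooled female CD-1 mouse liver microsomes and NADPH, at 37 °C for 0, 10, 20, 40 and 60 min. Stopped with equal-volume cold acetonitrile, then centrifuged, dried and reconstituted. Metabolites and parent resolved on C18 UHPLC with ion-trap MS. Each peak reported as % of total (metabolite + parent) area.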

[8] = Drug metabolism in CD-1 mouse liver microsomes assessed as hydroxylation-mediated M2 metabolite with m/z as 397.1 formation by measuring retention time at 10 uM incubated for 60 mins by LC-MS/MS analysis; type: ADME, Microsome; conditions: 1 h; in short: as §2
[9] = Drug metabolism in CD-1 mouse liver microsomes assessed as disappearance of parent compound by measuring parent compound retention time at 10 uM incubated for 60 mins by LC-MS/MS analysis; type: ADME, Microsome; conditions: 1 h; in short: as §2
[10] = molecular target: T1, Dihydroorotate dehydrogenase (quinone), mitochondrial; assay: Inhibition of recombinant human N-terminal His-tagged DHODH (31 to 395 residues) expressed in Escherichia coli expression system using dihydroorotic acid as substrate by DCIP assay
Homo sapiens [11] = species on record: Homo sapiens; assay: Antiproliferative activity against human ARN8 cells assessed as reduction in cell viability at 0.005 to 10 uM incubated for 72 hrs in presence of 100 uM […], uridine by SRB assay; type: functional, cell-based
Homo sapiens [12] = species on record: Homo sapiens; assay: Antiproliferative activity against human ARN8 cells assessed as reduction in cell viability incubated with compound at higher concentration for 72 hrs in presence of 100 uM […], uridine by SRB assay; type: functional, cell-based
[13] = Cytotoxicity against human HNDF cells assessed as reduction in cell viability incubated with compound at higher concentration for 72 hrs in presence of 100 uM […], uridine by SRB assay; type: cell-based
In short: (§3)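 Normal dermal fibroblasts seeded at 15×10^2 per well and left 24 h, then treated 72 h in medium with 0.1% DMSO final plus 100 µM uridine. Fixed with TCA, stained with 0.4% SRB, dye dissolved in Tris and read at 490 nm. Growth/viability given as % of DMSO control; mean ± SD of three technical replicates.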

[14] = Cytotoxicity against human HNDF cells assessed as reduction in cell viability incubated for 72 hrs in presence of 100 uM […], uridine by SRB assay; type: cell-based; in short: as §3
[15] = molecular target: DNA topoisomerase 2-alpha (Homo sapiens) (UniProt P11388); conditions: 20 uM
Sequence of DNA topoisomerase 2-alpha (Homo sapiens) (P11388 whole entry): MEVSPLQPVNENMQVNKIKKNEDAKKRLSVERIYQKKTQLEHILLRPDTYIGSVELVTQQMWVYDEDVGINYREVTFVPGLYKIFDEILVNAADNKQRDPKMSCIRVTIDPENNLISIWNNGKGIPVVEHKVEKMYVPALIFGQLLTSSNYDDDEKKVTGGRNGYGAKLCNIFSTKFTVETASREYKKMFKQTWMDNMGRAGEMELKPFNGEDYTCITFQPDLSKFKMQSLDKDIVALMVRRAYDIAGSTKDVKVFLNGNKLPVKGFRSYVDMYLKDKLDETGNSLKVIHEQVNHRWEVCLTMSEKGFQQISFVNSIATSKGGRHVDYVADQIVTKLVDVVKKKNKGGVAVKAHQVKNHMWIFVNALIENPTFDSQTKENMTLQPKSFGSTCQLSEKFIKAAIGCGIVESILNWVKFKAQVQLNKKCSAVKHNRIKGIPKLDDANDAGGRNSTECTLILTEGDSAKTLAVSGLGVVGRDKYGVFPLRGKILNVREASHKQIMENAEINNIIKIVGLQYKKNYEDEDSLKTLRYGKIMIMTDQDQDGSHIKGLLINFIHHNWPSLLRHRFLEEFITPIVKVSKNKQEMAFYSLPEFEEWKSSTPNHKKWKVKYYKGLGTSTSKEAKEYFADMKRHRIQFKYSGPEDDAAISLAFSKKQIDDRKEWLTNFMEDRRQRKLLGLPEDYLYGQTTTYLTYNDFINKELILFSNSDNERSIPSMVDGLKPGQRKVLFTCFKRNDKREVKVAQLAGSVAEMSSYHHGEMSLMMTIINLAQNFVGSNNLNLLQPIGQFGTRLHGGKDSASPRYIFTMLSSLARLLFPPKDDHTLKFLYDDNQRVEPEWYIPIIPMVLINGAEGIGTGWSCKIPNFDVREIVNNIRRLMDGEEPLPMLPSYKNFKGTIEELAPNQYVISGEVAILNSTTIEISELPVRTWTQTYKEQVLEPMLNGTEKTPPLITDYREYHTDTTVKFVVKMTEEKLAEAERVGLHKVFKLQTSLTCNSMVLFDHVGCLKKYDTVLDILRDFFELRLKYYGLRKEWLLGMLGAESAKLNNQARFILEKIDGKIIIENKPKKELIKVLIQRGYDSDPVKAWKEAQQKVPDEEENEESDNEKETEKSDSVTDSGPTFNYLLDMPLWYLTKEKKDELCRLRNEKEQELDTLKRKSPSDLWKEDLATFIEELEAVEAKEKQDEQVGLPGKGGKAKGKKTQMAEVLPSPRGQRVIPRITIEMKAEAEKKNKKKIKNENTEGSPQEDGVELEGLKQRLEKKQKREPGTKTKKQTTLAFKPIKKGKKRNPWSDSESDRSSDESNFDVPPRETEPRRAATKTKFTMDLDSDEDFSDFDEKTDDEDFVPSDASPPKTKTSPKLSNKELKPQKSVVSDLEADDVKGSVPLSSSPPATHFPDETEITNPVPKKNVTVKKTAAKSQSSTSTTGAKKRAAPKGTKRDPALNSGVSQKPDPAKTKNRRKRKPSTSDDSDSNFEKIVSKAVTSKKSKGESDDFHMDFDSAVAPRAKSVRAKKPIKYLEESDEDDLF

[16] = molecular target: DNA topoisomerase 2-alpha (Homo sapiens) (UniProt P11388); conditions: 20 uM; remark: listed apart in the source
[17] = molecular target: DNA topoisomerase 2-alpha (Homo sapiens) (UniProt P11388); conditions: 20 uM; remark: listed apart in the source
[18] = molecular target: DNA topoisomerase 2-alpha (Homo sapiens) (UniProt P11388); conditions: 20 uM; remark: listed apart in the source
[19] = molecular target: T1, Dihydroorotate dehydrogenase (quinone), mitochondrial; assay: Inhibition of DHOH in human ARN8 cells assessed as gammaH2AX level at 20 uM incubated for 1 hr in presence of pan-caspase inhibitor, Z-VAD-FMK by Western blot analysis; type: cell-based
In short: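 ARN8 cells treated 24 h at 20 nM, with 20 µM Z-VAD-FMK or vehicle added 4.5 h before harvest. Etoposide arm was 20 µM for 1 h alongside Z-VAD-FMK. Lysates normalized for protein and analysed by western blot for p53, p-Ser15 p53, γ-H2AX, H2AX and cleaved PARP (85 kDa) against stain-free total-protein loading.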

[20] = molecular target: DNA topoisomerase 2-alpha (Homo sapiens) (UniProt P11388); conditions: 20 uM; remark: listed apart in the source
[21] = molecular target: DNA topoisomerase 2-alpha (Homo sapiens) (UniProt P11388); conditions: 20 uM; remark: listed apart in the source
[22] = molecular target: T1, Dihydroorotate dehydrogenase (quinone), mitochondrial; assay: Inhibition of recombinant human DHODH using dihydroorotic acid as substrate measured for 68 mins by DCIP based colorimetric assay
[23] = Homo sapiens, ARN8, 72 h, read-out: IC50
[24] = Homo sapiens, 72 h, read-out: IC50

Compound: Cc1ccc(F)c(-n2ncc3c2CCC[C@H]3NC(=O)c2onc3c2CCCC3)c1
IC50 [1, 23]: 200 nM | IC50 [2, 24]: 6.7 µM

half-life at 1 µM [3]: > 60 min | half-life at 1 µM [4]: 1 min
Compound: O=C(N[C@@H]1CCCc2c1cnn2-c1ccccc1F)c1ccccn1
IC50 [1, 23]: 930 nM | IC50 [2, 24]: > 10 µM

Compound: O=C(NC1CCCc2c1cnn2-c1ccccc1F)c1onc2c1CCCC2 (racemic)
IC50 [1, 23]: 220 nM | IC50 [2, 24]: 8.9 µM

Compound: O=C(NC1CCCc2c1cnn2-c1ccccc1F)c1ccccn1 (racemic)
IC50 [1, 23]: 5400 nM | IC50 [2, 24]: > 10 µM

solubility kinetic at 4 h [5]: 15 µM (≈ 5.71 µg/mL) | half-life at 1 µM [3]: 85 min | inhibition [6]: Active | Retention_time [7]: 4.1 min | Retention_time [8]: 4.3 min | Retention_time [9]: 5.3 min | half-life at 1 µM [4]: 8 min
Compound: O=C(N[C@@H]1CCCc2c1cnn2-c1ccccc1F)c1onc2c1CCCC2
IC50 [1, 23]: 160 nM | IC50 [2, 24]: > 10 µM

Compound: Cc1ccccc1-n1ncc2c1CCC[C@H]2NC(=O)c1onc2c1CCCC2
IC50 [1, 23]: 73 nM | IC50 [2, 24]: > 10 µM

IC50 [10]: 6.5 µM | inhibition [6]: inactive
Compound: O=C(N[C@H]1CCCc2c1cnn2-c1ccccc1F)c1onc2c1CCCC2
IC50 [1]: Not Active | IC50 [2]: Not Active

Compound: O=C(N[C@@H]1CCCc2c1cnn2-c1ccccc1F)c1ncccn1
IC50 [1]: Not Active | IC50 [2]: Not Active

Compound: O=C(N[C@@H]1CCCc2c1cnn2-c1ccccc1F)c1noc2c1CCCC2
IC50 [1, 23]: 80 nM | IC50 [2, 24]: 10 µM | Activity (Homo sapiens [11]): inactive

solubility kinetic at 4 h [5]: 10 µM (≈ 3.76 µg/mL) | half-life at 1 µM [3]: 23 min | half-life at 1 µM [4]: 6 min
Compound: Cc1ccccc1-n1ncc2c1CCC[C@H]2NC(=O)c1noc2c1CCCC2
IC50 [1, 23]: 14 nM | IC50 [2, 24]: > 10 µM | inhibition (Homo sapiens [12]): Active | Activity [13]: Non-Toxic

Compound: Cc1ccccc1-n1ncc2c1CCCC2NC(=O)c1noc2c1CCCC2 (racemic)
IC50 [1, 23]: 15 nM | IC50 [2, 24]: 8.6 µM | Activity [14]: Toxic | Activity (Homo sapiens [11]): inactive | inhibition (Homo sapiens [12]): Active | Activity [13]: Non-Toxic

solubility kinetic at 4 h [5]: 110 µM (≈ 41.3 µg/mL) | half-life at 1 µM [3]: > 60 min | Stability ([4]; mouse, microsomes, 1 h, 1 µM): Stable
Compound: Cc1c(-c2ccc(-c3ccccc3F)cc2)nc2ccc(F)cc2c1C(=O)O [BREQUINAR]
IC50 [1, 23]: 400 nM | IC50 [2, 24]: > 10 µM

Compound: O=C(N[C@H]1CCCc2c1cnn2-c1ccccc1F)c1noc2c1CCCC2
IC50 [1]: Not Active | IC50 [2]: Not Active

inhibition [15]: Active | inhibition [16]: Active | inhibition [17]: Active | inhibition [18]: Active | inhibition [19]: Active | inhibition [20]: Active | inhibition [21]: Active
Compound: COc1cc([C@@H]2c3cc4c(cc3[C@@H](O[C@@H]3O[C@@H]5CO[C@@H](C)O[C@H]5[C@H](O)[C@H]3O)[C@H]3COC(=O)[C@H]23)OCO4)cc(OC)c1O

Compound: O=C(N[C@H]1CCCc2c1cnn2-c1ccccc1F)c1ccccn1
IC50 [1]: Not Active | IC50 [2]: Not Active

IC50 [22]: > 10 µM
Compound: COC(=O)c1ccc(C(=O)NC2CCCc3c2cnn3-c2ccccc2F)nc1 (racemic)

Compound: O=C(NC1CCCc2c1cnn2-c1ccccc1)c1noc2c1CCCC2 (racemic)
IC50 [1, 23]: 430 nM | IC50 [2, 24]: 7 µM

Compound: Cc1cccc(-n2ncc3c2CCCC3NC(=O)c2noc3c2CCCC3)c1C (racemic)
IC50 [1, 23]: 23 nM | IC50 [2, 24]: 7.7 µM | Activity [14]: Toxic | Activity (Homo sapiens [11]): inactive | inhibition (Homo sapiens [12]): Active | Activity [13]: Non-Toxic

solubility kinetic at 4 h [5]: 110 µM (≈ 38.1 µg/mL) | half-life at 1 µM [3]: > 60 min | half-life at 1 µM [4]: 10 min
Compound: Cc1ccnc(C(=O)N[C@@H]2CCCc3c2cnn3-c2ccccc2C)c1
IC50 [1, 23]: 62 nM | IC50 [2, 24]: > 10 µM | Activity [14]: Toxic | Activity (Homo sapiens [11]): inactive

Compound: O=C(N[C@@H]1CCCc2c1cnn2-c1ccccc1F)c1ncc2ccccn12
IC50 [1, 23]: 38 nM | IC50 [2, 24]: 9.4 µM

Compound: O=C(NC1CCCc2c1cnn2-c1ccccc1F)c1ccccc1 (racemic)
IC50 [1]: Not Active | IC50 [2]: Not Active

Compound: Cc1cccc(-n2ncc3c2CCCC3NC(=O)c2noc3c2CCCC3)c1 (racemic)
IC50 [1, 23]: 170 nM | IC50 [2, 24]: 8 µM

solubility kinetic at 4 h [5]: < 5 µM | Stability ([3]; microsomes, 1 h, 1 µM): Stable | half-life at 1 µM [4]: 54 min
Compound: O=C(N[C@@H]1CCCc2c1cnn2-c1ccccc1F)c1cc(C(F)(F)F)ccn1
IC50 [1, 23]: 110 nM | IC50 [2, 24]: > 10 µM | Activity [14]: Toxic | Activity (Homo sapiens [11]): inactive
